Measured values: ChEMBL document CHEMBL1133340, “Design, synthesis, and structure-activity relationship studies of ATP analogues as DNA gyrase inhibitors” (2000)
Values after ≈ are worked out from the molar mass of the structure shown. Values belong to the compound of their own block, whether it stands above or below them.

How the values were obtained:
[1] = target: T1, DNA gyrase (Escherichia coli) (UniProt P0AES6+P0AES4)
[2] = test system: Enterococcus faecium; test: Compound was tested in vitro for antibacterial activity against Enterococcus faecium vanA E23-8; format: functional
Outline: (§1)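 MIC by 2-fold agar dilution on Mueller-Hinton agar, inoculum 10⁴ CFU per spot.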

[3] = test system: Staphylococcus epidermidis; test: Compound was tested in vitro for antibacterial activity against Staphylococcus epidermidis ATCC 14990; format: functional
Outline: as §1

[4] = test system: Staphylococcus aureus; test: Compound was tested in vitro for antibacterial activity against Staphylococcus aureus ATCC 25923; format: functional
Outline: as §1

[5] = test system: Staphylococcus aureus; test: Compound was tested in vitro for antibacterial activity against Staphylococcus aureus Coum-R; format: functional
Outline: as §1

[6] = test system: Staphylococcus aureus; test: Compound was tested in vitro for antibacterial activity against Staphylococcus aureus H19982; format: functional
Outline: as §1

[7] = test system: Staphylococcus aureus; test: Compound was tested in vitro for antibacterial activity against Staphylococcus aureus NovoR; format: functional
Outline: as §1

[8] = test system: Staphylococcus aureus; test: Compound was tested in vitro for antibacterial activity against Staphylococcus aureus Smith; format: functional
Outline: as §1

[9] = test system: Staphylococcus aureus; test: Compound was tested in vitro for antibacterial activity against Staphylococcus aureus Smith QR-54; format: functional
Outline: as §1

[10] = test system: Streptococcus pyogenes; test: Compound was tested in vitro for antibacterial activity against Streptococcus pyogenes beta15; format: functional
Outline: as §1

[11] = target: T1, DNA gyrase (Escherichia coli); test: Maximum non-effective concentration against in vitro Escherichia coli DNA gyrase supercoiling activity was determined by coupled spectrophotometric ATPase assay; format: protein-complex assay
Outline: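 E. coli DNA gyrase ATPase activity measured in a coupled spectrophotometric system with pyruvate kinase and lactate dehydrogenase, following NADH disappearance as ATP is consumed; supercoiling assay used for validation. Value reported as maximum non-effective concentration (MNEC), the highest inhibitor concentration showing no gyrase inhibition.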

SMILES: Cc1nn2c(N)nc(Oc3ccc4c(O)cc(=O)oc4c3)nc2c1C#N
MNEC [1]: 8 µg/mL

SMILES: CCc1nn(-c2cc(Cl)cc(Cl)c2)c2nc(Oc3ccc4c(O)cc(=O)oc4c3)nc(NC3CC3)c12
MNEC [1]: 4 µg/mL

SMILES: CCc1nn(-c2cc(Cl)cc(Cl)c2)c2nc(Oc3ccc4c(O)c(C(C)=O)c(=O)oc4c3)nc(N)c12
MNEC [1]: 2 µg/mL

SMILES: CCc1nn(-c2cc(Cl)cc(Cl)c2)c2nc(Oc3ccc4c(C)cc(=O)oc4c3)nc(N)c12
MNEC [11]: > 125 µg/mL

SMILES: CCCCNC(=O)Nc1c(O)oc2cc(Oc3nc(N)c4c(CC)nn(-c5cc(Cl)cc(Cl)c5)c4n3)ccc2c1=O
MIC [2]: 16 µg/mL (≈ 26.7 µM)
MIC [3]: 4 µg/mL (≈ 6.68 µM)
MIC [4]: 4 µg/mL (≈ 6.68 µM)
MIC [5]: 8 µg/mL (≈ 13.4 µM)
MIC [6]: 4 µg/mL (≈ 6.68 µM)
MIC [7]: 8 µg/mL (≈ 13.4 µM)
MIC [8]: 8 µg/mL (≈ 13.4 µM)
MIC [9]: 2 µg/mL (≈ 3.34 µM)
MIC [10]: 2 µg/mL (≈ 3.34 µM)
MNEC [1]: 0.5 µg/mL

SMILES: CCc1nn(-c2cc(Cl)cc(Cl)c2)c2nc(Oc3ccc4c(O)c(NC(C)=O)c(=O)oc4c3)nc(N)c12
MIC [2]: > 32 µg/mL
MIC [3]: 4 µg/mL (≈ 7.39 µM)
MIC [4]: 16 µg/mL (≈ 29.6 µM)
MIC [5]: 16 µg/mL (≈ 29.6 µM)
MIC [6]: 4 µg/mL (≈ 7.39 µM)
MIC [7]: 16 µg/mL (≈ 29.6 µM)
MIC [8]: 8 µg/mL (≈ 14.8 µM)
MIC [9]: 8 µg/mL (≈ 14.8 µM)
MIC [10]: 1 µg/mL (≈ 1.85 µM)
MNEC [1]: 0.5 µg/mL

SMILES: Cc1ccc(Oc2nc(N)n3ncc(-c4ccc(Cl)c(Cl)c4)c3n2)cn1
MNEC [11]: < 16 µg/mL
MNEC [1]: > 63 µg/mL

SMILES: COc1ccc(-c2cnn3c(N)nc(Oc4ccc5c(O)cc(=O)oc5c4)nc23)cc1OC
MNEC [1]: 0.1 µg/mL

SMILES: CCc1nn(-c2cc(Cl)cc(Cl)c2)c2nc(Oc3ccc4c(N(C)C)cc(=O)oc4c3)nc(N)c12
MNEC [11]: 125 µg/mL

SMILES: Nc1nc(Oc2ccc3c(O)cc(=O)oc3c2)nc2c1cnn2-c1cc(Cl)cc(Cl)c1
MNEC [1]: 0.5 µg/mL

SMILES: Cc1ccc(Oc2nc(N)c3cnn(-c4cc(Cl)cc(Cl)c4)c3n2)cn1
MNEC [1]: > 125 µg/mL

SMILES: CCOC(=O)c1c(O)oc2cc(Oc3nc(N)c4c(CC)nn(-c5cc(Cl)cc(Cl)c5)c4n3)ccc2c1=O
MNEC [1]: 2 µg/mL

SMILES: CO[C@@H]1[C@@H](OC(N)=O)[C@@H](O)[C@H](Oc2ccc3c(O)c(NC(=O)c4ccc(O)c(CC=C(C)C)c4)c(=O)oc3c2C)OC1(C)C [NOVOBIOCIN]
MIC [2]: 8 µg/mL (≈ 13.1 µM)
MIC [3]: 0.12 µg/mL (≈ 0.196 µM)
MIC [4]: 0.25 µg/mL (≈ 0.408 µM)
MIC [5]: 16 µg/mL (≈ 26.1 µM)
MIC [6]: 0.25 µg/mL (≈ 0.408 µM)
MIC [7]: 8 µg/mL (≈ 13.1 µM)
MIC [8]: 0.25 µg/mL (≈ 0.408 µM)
MIC [9]: 8 µg/mL (≈ 13.1 µM)
MIC [10]: 2 µg/mL (≈ 3.26 µM)

SMILES: CCc1nn(-c2cccc(F)c2)c2nc(Oc3ccc4c(O)cc(=O)oc4c3)nc(N)c12
MNEC [1]: 1 µg/mL

Now from value to compound:

MIC [2]: > 32 µg/mL
MIC [3]: 0.5 µg/mL (≈ 1.09 µM)
MIC [4]: 16 µg/mL (≈ 34.8 µM)
MIC [5]: 32 µg/mL (≈ 69.5 µM)
MIC [6]: 4 µg/mL (≈ 8.69 µM)
MIC [7]: 32 µg/mL (≈ 69.5 µM)
MIC [8]: 16 µg/mL (≈ 34.8 µM)
MIC [9]: 2 µg/mL (≈ 4.34 µM)
MNEC [1]: 0.25 µg/mL
SMILES: CCc1nn(-c2cc(Cl)cc(Cl)c2)c2nc(Sc3cccc(C(=O)O)c3)nc(N)c12

MIC [2]: 32 µg/mL (≈ 74 µM)
MIC [3]: 4 µg/mL (≈ 9.25 µM)
MIC [4]: > 32 µg/mL
MIC [5]: > 32 µg/mL
MIC [6]: > 32 µg/mL
MIC [7]: > 32 µg/mL
MIC [8]: > 32 µg/mL
MIC [9]: > 32 µg/mL
MIC [10]: 0.5 µg/mL (≈ 1.16 µM)
MNEC [1]: 1 µg/mL
SMILES: Nc1nc(Sc2cccc(C(=O)O)c2)nc2c(-c3ccc(Cl)c(Cl)c3)cnn12

MNEC [1]: 8 µg/mL
SMILES: CCNc1nc(Sc2cccc(C(=O)O)c2)nc2c1c(CC)nn2-c1cc(Cl)cc(Cl)c1

MNEC [1]: 8 µg/mL
SMILES: CCc1nn(-c2cccc(F)c2)c2nc(Sc3cccc(C(=O)O)c3)nc(N)c12

MNEC [1]: 0.25 µg/mL
SMILES: Cc1nn(-c2cc(Cl)cc(Cl)c2)c2nc(Oc3ccc4c(O)cc(=O)oc4c3)nc(N)c12

MNEC [11]: 125 µg/mL
SMILES: CCOC(=O)c1cccc(Oc2nc(N)c3c(CC)nn(-c4cc(Cl)cc(Cl)c4)c3n2)c1

MNEC [11]: 125 µg/mL
SMILES: CCOC(=O)c1cccc(Oc2nc(N)c3cnn(-c4cc(Cl)cc(Cl)c4)c3n2)c1

MNEC [1]: 8 µg/mL
SMILES: CCc1nn(-c2cc(Cl)cc(Cl)c2)c2nc(Sc3cccc(C(=O)O)c3)nc(NC3CC3)c12

MNEC [1]: 1 µg/mL
SMILES: Cc1nn(-c2cc(Cl)cc(Cl)c2)c2nc(Sc3cccc(C(=O)O)c3)nc(N)c12

MNEC [1]: 1 µg/mL
SMILES: Nc1nc(Sc2cccc(C(=O)O)c2)nc2c1cnn2-c1cc(Cl)cc(Cl)c1

MNEC [1]: 0.06 µg/mL
SMILES: CCc1nn(-c2cc(Cl)cc(Cl)c2)c2nc(Oc3ccc4c(O)cc(=O)oc4c3)nc(N)c12

MNEC [1]: 0.5 µg/mL
SMILES: Cc1nn2c(N)nc(Sc3cccc(C(=O)O)c3)nc2c1C#N

MNEC [11]: < 16 µg/mL
MNEC [1]: > 16 µg/mL
SMILES: CCc1nn(-c2cc(Cl)cc(Cl)c2)c2nc(Oc3ccc(C)nc3)nc(N)c12

MNEC [11]: 63 µg/mL
SMILES: CCOC(=O)c1cccc(Oc2nc(N)c3c(C)nn(-c4cc(Cl)cc(Cl)c4)c3n2)c1

MNEC [11]: 125 µg/mL
SMILES: Cc1ccc(Oc2nc(N)c3c(C)nn(-c4cc(Cl)cc(Cl)c4)c3n2)cn1
